Assay results taken from the M2OR odorant receptor database.

Assays:
Details in all cases: stereoisomer not certain
O1440 [1] = tested on: T1, O1440
T1 sequence (whole entry): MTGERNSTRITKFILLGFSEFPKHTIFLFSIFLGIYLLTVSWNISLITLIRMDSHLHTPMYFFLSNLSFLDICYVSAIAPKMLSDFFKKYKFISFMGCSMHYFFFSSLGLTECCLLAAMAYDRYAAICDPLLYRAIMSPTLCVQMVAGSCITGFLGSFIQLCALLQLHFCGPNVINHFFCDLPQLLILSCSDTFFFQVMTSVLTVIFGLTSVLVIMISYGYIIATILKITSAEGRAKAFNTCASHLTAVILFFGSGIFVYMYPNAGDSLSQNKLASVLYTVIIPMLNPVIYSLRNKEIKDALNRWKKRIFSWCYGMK
Summary of the method: (§1)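 Transient luciferase assays in mammalian cell lines were common, though methods varied by source. The values come from published papers and their supplementary material, with extra details from the original authors when needed. Responsive refers to a measured signal the original authors judged statistically different from baseline, and non-responsive (inactive) to the remainder.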

O1440 [2] = tested on: T2, O1440; remark: listed apart in the source
T2 sequence (whole entry): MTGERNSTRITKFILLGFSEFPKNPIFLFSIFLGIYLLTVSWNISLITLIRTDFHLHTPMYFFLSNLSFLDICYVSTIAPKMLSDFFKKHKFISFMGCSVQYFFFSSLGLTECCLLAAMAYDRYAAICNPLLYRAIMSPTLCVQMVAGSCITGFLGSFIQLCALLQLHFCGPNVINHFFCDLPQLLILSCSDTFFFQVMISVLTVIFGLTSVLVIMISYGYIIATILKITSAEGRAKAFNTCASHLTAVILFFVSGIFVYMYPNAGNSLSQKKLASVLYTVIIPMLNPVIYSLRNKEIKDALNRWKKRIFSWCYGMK
Summary of the method: as §1

O14A2 I133V = tested on: O14A2 I133V
Summary of the method: as §1

O14CZ = tested on: O14CZ
Summary of the method: as §1

O14I1 V36A D50N Y216C = tested on: O14I1 V36A D50N Y216C
Summary of the method: as §1

O14J1 N3Y = tested on: O14J1 N3Y
Summary of the method: as §1

O14K1 D119Y = tested on: O14K1 D119Y
Summary of the method: as §1

O2A25 = tested on: O2A25
Summary of the method: as §1

O2AE1 = tested on: O2AE1
Summary of the method: as §1

O2AJ1 = tested on: O2AJ1
Summary of the method: as §1

O2AK2 S99N = tested on: O2AK2 S99N
Summary of the method: as §1

O2T11 = tested on: O2T11
Summary of the method: as §1

O2T27 L36V V134D = tested on: O2T27 L36V V134D
Summary of the method: as §1

O2T29 Q24R = tested on: O2T29 Q24R
Summary of the method: as §1

O2T33 A169V = tested on: O2T33 A169V
Summary of the method: as §1

O2T33 G297E I309L = tested on: O2T33 G297E I309L
Summary of the method: as §1

O2T34 Q6P R267P = tested on: O2T34 Q6P R267P
Summary of the method: as §1

O2T34 R267P = tested on: O2T34 R267P
Summary of the method: as §1

O4A47 = tested on: O4A47
Summary of the method: as §1

O4C46 S240F C252Y K288R = tested on: O4C46 S240F C252Y K288R
Summary of the method: as §1
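Note: active if original authors judged signal statistically different from baseline.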

O2T34 R267P, sequence (as listed by the source, stated change not applied): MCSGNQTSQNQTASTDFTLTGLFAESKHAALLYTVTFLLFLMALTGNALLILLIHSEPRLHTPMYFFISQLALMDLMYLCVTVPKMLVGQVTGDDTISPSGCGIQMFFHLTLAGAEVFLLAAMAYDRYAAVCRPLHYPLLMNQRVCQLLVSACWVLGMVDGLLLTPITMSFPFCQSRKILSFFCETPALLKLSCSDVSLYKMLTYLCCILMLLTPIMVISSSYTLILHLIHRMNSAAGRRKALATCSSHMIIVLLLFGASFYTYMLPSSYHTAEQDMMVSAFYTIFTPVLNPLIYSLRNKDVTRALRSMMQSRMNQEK
O2AJ1, sequence (as listed by the source): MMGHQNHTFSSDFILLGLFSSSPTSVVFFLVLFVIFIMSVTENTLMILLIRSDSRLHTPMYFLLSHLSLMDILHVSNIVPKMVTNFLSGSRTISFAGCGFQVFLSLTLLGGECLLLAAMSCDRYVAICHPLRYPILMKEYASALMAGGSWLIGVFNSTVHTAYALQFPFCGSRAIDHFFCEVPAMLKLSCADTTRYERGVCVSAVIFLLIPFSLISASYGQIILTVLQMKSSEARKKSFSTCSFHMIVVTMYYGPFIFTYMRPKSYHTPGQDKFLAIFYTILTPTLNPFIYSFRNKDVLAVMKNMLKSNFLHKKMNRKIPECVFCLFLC
O2AK2 S99N, sequence (as listed by the source, stated change not applied): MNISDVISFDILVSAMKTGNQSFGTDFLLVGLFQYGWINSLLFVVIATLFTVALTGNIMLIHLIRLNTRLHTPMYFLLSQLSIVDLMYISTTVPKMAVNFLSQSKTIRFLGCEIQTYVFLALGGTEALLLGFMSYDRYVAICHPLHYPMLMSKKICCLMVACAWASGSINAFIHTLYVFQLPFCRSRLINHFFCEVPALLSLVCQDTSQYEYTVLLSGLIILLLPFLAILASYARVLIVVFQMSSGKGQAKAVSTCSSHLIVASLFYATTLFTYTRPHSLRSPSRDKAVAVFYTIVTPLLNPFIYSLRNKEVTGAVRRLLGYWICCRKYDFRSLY
O14J1 N3Y, sequence (as listed by the source): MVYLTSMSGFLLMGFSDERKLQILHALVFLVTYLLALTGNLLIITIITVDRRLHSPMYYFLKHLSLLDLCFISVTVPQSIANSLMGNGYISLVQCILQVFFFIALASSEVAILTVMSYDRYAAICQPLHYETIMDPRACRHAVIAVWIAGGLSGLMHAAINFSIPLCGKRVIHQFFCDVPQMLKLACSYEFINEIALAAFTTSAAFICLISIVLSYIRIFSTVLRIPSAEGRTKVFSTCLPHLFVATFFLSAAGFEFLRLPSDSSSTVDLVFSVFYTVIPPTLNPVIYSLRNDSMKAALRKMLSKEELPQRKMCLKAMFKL
O14K1 D119Y, sequence (as listed by the source, stated change not applied): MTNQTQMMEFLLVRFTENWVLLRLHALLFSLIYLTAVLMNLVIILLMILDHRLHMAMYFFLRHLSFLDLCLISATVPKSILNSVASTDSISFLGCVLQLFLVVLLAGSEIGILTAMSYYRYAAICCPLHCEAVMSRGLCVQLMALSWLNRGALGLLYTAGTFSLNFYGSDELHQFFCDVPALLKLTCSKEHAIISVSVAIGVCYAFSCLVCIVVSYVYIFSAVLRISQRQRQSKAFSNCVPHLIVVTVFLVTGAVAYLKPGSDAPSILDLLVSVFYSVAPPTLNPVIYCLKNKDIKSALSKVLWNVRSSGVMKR
O2A25, sequence (as listed by the source): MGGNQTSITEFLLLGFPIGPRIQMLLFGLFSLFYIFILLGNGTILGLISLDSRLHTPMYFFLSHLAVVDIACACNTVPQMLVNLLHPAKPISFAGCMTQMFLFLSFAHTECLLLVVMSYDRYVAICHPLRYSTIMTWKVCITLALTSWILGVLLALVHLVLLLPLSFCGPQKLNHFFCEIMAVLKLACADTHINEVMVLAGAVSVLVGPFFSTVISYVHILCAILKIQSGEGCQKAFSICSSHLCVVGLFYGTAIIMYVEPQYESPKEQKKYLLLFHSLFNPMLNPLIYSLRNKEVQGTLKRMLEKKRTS
O14CZ, sequence (as listed by the source): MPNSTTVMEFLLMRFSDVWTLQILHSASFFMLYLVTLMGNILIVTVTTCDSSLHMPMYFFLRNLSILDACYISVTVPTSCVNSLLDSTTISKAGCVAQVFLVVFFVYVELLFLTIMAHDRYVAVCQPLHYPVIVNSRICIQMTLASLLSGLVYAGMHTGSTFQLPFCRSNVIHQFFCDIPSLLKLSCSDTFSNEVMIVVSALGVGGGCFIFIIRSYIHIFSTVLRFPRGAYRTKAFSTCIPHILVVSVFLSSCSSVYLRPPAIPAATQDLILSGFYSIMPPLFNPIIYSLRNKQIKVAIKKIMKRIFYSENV
O14A2 I133V, sequence (as listed by the source, stated change not applied): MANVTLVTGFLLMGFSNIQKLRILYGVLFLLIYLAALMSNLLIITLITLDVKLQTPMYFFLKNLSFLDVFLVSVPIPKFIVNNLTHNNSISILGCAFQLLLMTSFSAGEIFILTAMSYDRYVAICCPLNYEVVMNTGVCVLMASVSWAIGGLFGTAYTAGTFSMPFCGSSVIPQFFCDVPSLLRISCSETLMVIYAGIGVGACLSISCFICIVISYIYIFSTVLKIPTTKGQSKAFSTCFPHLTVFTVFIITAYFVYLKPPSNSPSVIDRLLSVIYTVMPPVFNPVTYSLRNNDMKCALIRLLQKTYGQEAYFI
O2AE1, sequence (as listed by the source): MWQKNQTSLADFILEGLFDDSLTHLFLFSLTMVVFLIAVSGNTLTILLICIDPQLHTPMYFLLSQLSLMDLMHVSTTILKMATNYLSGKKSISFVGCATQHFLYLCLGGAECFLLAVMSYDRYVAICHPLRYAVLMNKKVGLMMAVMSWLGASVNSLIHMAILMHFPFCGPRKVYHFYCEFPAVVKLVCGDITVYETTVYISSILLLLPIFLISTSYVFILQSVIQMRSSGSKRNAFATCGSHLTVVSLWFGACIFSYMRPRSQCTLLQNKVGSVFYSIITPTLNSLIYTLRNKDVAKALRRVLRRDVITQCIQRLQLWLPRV
O2T29 Q24R, sequence (as listed by the source, stated change not applied): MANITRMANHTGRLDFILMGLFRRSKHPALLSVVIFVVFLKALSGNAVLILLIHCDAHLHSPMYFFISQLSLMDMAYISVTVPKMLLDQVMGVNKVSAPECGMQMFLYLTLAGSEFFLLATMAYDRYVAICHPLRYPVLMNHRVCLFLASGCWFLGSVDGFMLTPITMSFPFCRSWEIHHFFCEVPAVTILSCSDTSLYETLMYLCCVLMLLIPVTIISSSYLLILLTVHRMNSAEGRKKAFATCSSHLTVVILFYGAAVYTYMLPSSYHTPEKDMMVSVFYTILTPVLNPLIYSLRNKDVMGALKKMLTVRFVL
O2T11, sequence (as listed by the source): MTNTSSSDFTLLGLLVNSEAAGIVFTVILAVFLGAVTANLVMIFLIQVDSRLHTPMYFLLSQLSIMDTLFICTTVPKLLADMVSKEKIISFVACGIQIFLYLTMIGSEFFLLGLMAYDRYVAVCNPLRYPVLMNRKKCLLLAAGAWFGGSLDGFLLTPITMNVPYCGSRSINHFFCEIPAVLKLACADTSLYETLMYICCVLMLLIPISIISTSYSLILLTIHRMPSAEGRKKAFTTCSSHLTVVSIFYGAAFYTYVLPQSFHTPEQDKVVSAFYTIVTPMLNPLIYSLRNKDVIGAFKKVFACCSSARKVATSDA
O4A47, sequence (as listed by the source): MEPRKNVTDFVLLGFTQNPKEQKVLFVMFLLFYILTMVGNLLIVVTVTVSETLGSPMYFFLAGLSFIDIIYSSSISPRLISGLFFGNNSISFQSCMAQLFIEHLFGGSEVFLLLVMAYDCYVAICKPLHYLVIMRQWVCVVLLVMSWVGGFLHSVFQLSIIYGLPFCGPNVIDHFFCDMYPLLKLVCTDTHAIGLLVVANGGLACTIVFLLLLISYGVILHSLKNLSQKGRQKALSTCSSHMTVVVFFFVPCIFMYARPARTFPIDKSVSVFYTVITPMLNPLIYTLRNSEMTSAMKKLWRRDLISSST
O2T33 A169V, sequence (as listed by the source, stated change not applied): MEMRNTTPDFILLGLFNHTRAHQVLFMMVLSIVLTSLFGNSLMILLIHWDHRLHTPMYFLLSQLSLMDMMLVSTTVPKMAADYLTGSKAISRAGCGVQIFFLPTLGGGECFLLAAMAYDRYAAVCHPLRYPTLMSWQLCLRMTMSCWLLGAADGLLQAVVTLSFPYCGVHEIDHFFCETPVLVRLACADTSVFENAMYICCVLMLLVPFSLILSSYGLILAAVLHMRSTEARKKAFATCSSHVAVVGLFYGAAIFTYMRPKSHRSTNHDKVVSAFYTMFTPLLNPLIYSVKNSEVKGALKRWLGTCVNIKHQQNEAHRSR

Cc1c([N+](=O)[O-])c(C)c([N+](=O)[O-])c(C(C)(C)C)c1[N+](=O)[O-]
odorant receptor agonist call (O1440 [1]): inactive | odorant receptor agonist call (O1440 [2]): active

CC(=O)c1cc(C(C)(C)C)cc2c1CCC2(C)C
odorant receptor agonist call (O1440 [1]): inactive | odorant receptor agonist call (O1440 [2]): inactive

CC(=O)c1cc2c(cc1C)C(C)(C)C(C)CC2(C)C (centres undefined)
odorant receptor agonist call (O1440 [1]): active | odorant receptor agonist call (O1440 [2]): active

C=CCOC(=O)Cc1ccccc1
odorant receptor agonist call (O14A2 I133V): inactive | odorant receptor agonist call (O14CZ): inactive | odorant receptor agonist call (O14I1 V36A D50N Y216C): inactive | odorant receptor agonist call (O14J1 N3Y): inactive | odorant receptor agonist call (O14K1 D119Y): inactive | odorant receptor agonist call (O2A25): inactive | odorant receptor agonist call (O2AE1): inactive | odorant receptor agonist call (O2AJ1): inactive | odorant receptor agonist call (O2AK2 S99N): inactive | odorant receptor agonist call (O2T11): inactive | odorant receptor agonist call (O2T27 L36V V134D): inactive | odorant receptor agonist call (O2T29 Q24R): inactive | odorant receptor agonist call (O2T33 A169V): inactive | odorant receptor agonist call (O2T33 G297E I309L): inactive | odorant receptor agonist call (O2T34 Q6P R267P): inactive | odorant receptor agonist call (O2T34 R267P): inactive | odorant receptor agonist call (O4A47): inactive | odorant receptor agonist call (O4C46 S240F C252Y K288R): inactive
